{"data": "Published values of several laboratories", "observed": "cell growth or viability", "note": "Each line is one published result; the experiments were not run side by side."}
{"Compound": "c1cc(Nc2nccc(NC3CCCCC3)n2)cc(-c2ncco2)c1", "cell line": "BJ", "method": "ATP luminescence", "time": "72 h", "measurement": "EC50", "value": "> 45 µM"}
{"Compound": "C=CC(=O)N1CCC[C@@H](n2nc(-c3ccc(Oc4ccccc4)cc3)c3c(N)ncnc32)C1", "cell line": "UPN1", "method": "ATP luminescence", "time": "72 h", "measurement": "GI50", "value": "4.87 µM"}
{"Compound": "COc1ccc(-c2ccc(-c3ccc(C(=N)N)nc3)s2)cc1", "cell line": "ACHN", "measurement": "GI50", "value": "1.84 µM"}
{"Compound": "CCNc1ccnc(Nc2cccc(-c3cccnc3)c2)n1", "cell line": "BJ", "method": "ATP luminescence", "time": "72 h", "measurement": "EC50", "value": "> 21 µM"}
{"Compound": "Cc1cc(Cl)c(Cl)cc1NC(=O)c1ccc(N2CCNCC2)nc1", "cell line": "BJ", "method": "ATP luminescence", "measurement": "EC50", "value": "> 24 µM"}
{"Compound": "CN(C)C/C=C/C(=O)Nc1cc2c(Nc3ccc(F)c(Cl)c3)ncnc2cc1O[C@H]1CCOC1", "cell line": "KB-C2", "method": "ATP luminescence", "concentration": "3 µM", "time": "12 days", "notes": "3D culture", "measurement": "viability", "value": "67.7%"}
{"Compound": "CC(=O)c1c(C)c2cnc(Nc3ccc(N4CCNCC4)cn3)nc2n(C2CCCC2)c1=O", "cell line": "MDA-MB-157", "method": "resazurin", "measurement": "GI50", "value": "> 5 µM"}
{"Compound": "Oc1ccc(Nc2nc(-c3ccc(Cl)cc3)cs2)cc1", "cell line": "1205Lu", "method": "MTS", "time": "48 h", "measurement": "IC50", "value": "86.3 µM"}
{"Compound": "COC(=O)[C@H](C)Nc1ccnc(Nc2cccc(-c3cccnc3)c2)n1", "cell line": "BJ", "method": "ATP luminescence", "time": "72 h", "measurement": "EC50", "value": "> 8 µM"}
{"Compound": "COc1cc(-c2ccc(-c3ccc(C(=N)N)nc3)s2)cc(OC)c1OC", "cell line": "OVCAR-3", "method": "SRB", "measurement": "GI50", "value": "2.6 µM"}
{"Compound": "O=C(Nc1cncc(-c2nc3ccccc3s2)c1)c1cc([N+](=O)[O-])c(N2CCNCC2)cc1Cl", "cell line": "BJ", "method": "ATP luminescence", "measurement": "EC50", "value": "> 15.3 µM"}
{"Compound": "CC(C)Nc1ccnc(Nc2cccc(-c3cccnc3)c2)n1", "cell line": "BJ", "method": "ATP luminescence", "time": "72 h", "measurement": "EC50", "value": "> 17 µM"}
{"Compound": "C[C@]12CC[C@@H]3c4ccc(O)cc4CC[C@H]3[C@@H]1CC[C@@H]2O", "cell line": "OVCAR-3", "method": "ATP luminescence", "time": "72 h", "measurement": "EC90", "value": "76.1 µM"}
{"Compound": "CC#CC(=O)N1CC[C@@H](n2cc(-c3ccc(Oc4c(F)cccc4F)cc3)c3c(N)n[nH]c(=O)c32)C1", "cell line": "UPN1", "method": "ATP luminescence", "time": "72 h", "measurement": "GI50", "value": "2.21 µM"}
